TbMetRS inhib – blocks T. brucei methionyl-tRNA synthetase activity | purified T. brucei MetRS, ATP depletion, Kinase-Glo luminescence | inhibition, % at 11.9 µM | hit rate 0.4% among 360,000 | AID 624268;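 active means inhibition above a per-plate cutoff of the control wells' mean inhibition plus 3 SD, cut at about 5.5% in these data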
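Material – parasite MetRS enzyme · Medium – HEPES-MgCl2-KCl buffer plus DTT, spermine, BSA, pyrophosphatase · Reagent – ATP, methionine and E. coli bulk tRNA substrates · Times – 15 min enzyme-compound preincubation, 2 h reaction, 10 min detection, 25 °C · Measured by – luminescence of leftover ATP · Evaluation – percent inhibition relative to median high and low control wells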
MC4R antag cAMP – antagonists of human melanocortin 4 receptor (MC4R). hit rate 0.48% among 360,000. AID 540295. P32245. inhibition, % at 6.5 µM. MC4R-expressing cells, MTII-stimulated cAMP, LANCE TR-FRET;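 active means inhibition above its plate's cutoff, the mean of tested wells on that plate plus 3 SD, cut at about 29% in these data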
Target sequence (P32245 whole entry, looked up): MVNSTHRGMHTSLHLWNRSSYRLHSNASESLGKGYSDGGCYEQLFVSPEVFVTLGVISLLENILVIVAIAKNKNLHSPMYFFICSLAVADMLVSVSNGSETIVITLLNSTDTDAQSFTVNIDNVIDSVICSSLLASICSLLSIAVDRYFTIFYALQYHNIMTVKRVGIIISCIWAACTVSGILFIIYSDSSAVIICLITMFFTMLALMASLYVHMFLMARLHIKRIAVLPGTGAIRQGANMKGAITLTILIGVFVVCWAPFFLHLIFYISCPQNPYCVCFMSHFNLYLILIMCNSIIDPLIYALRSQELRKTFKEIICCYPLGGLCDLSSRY
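material = U2OS cells stably expressing human melanocortin 4 receptor (MC4R) | also added = Melanotan II challenge | dosing = single nominal compound dose of 6.5 µM | detection = TR-FRET with Eu-cAMP and labeled anti-cAMP, 671 nm | replication = singlicate | timing = compound 30 min, challenge 1 h, detection 1 h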
MC4R ag barr – human MC4R agonism via beta-arrestin; P32245; U2OS MC4R beta-arrestin complementation, luminescence; percent of melanotan II response, DMSO zero; activation, % at 8.9 µM; hit rate 0.98% among 360,000; AID 540308;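 active means activation above a per-plate cutoff, the mean activation of sample wells on that plate plus 3 SD, cut at about 8% in these data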
ABCB6 inh MLPCN – inhibitors of human ABC transporter ABCB6; Q9NP58; K562-ABCB6 porphyrin accumulation, flow cytometry, 1 h; hits give low values; fluorescence ratio to DMSO, % at 10 µM; hit rate 0.19% among 360,000; AID 602162;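 active means fluorescence ratio to DMSO below 75%, the collection mean minus 3 SD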;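 further: signal is porphyrin accumulated inside mitochondria; lower ratio means ABCB6 inhibition with less porphyrin fluorescence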
iPSC survival up – increases survival of single human iPS cells; survival enhancement, % at 20 µM; hit rate 0.044% among 360,000; hiPSC single-cell survival, ATPlite luminescence; 100% = ROCK inhibitor wells, 0% = DMSO; in the data active means survival enhancement above about 18%;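 further: cells exposed to compounds for 16 hours before the ATP read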
Exocytosis inh – blocks lytic granule exocytosis; TALL-104 LAMP-1 surface exposure, flow cytometry; cells stimulated with thapsigargin and PMA; inhibition, % at 10 µM; AID 651702; hit rate 0.66% among 360,000;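 active means inhibition above about 55%, limit read from the data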
A number is an active result; - = inactive; . = no result given. Shown are actives, neighbours in structure and some others; about 2.6% of the full set was active somewhere.

SMILES | TbMetRS inhib | MC4R antag cAMP | MC4R ag barr | ABCB6 inh MLPCN | iPSC survival up | Exocytosis inh
Cc1nc2ccn(Cc3ccccc3)c(=O)c2cc1C(=O)N1CCN(c2ccccc2)CC1 | - | - | - | - | - | -
Cc1cc(C)c(S(=O)(=O)NC2CC3CCC2C3)c(C)c1 (stereo unspecified) | - | - | 8.5 | - | - | -
NC(=O)CC[C@H](NC(=O)c1ccc(F)cc1)C(=O)OCC(=O)Nc1c(F)c(F)c(F)c(F)c1F | - | - | - | - | - | -
C/C(=N\NC(=O)Cc1c[nH]c2ccccc12)c1ccc2ccccc2c1 | - | - | - | - | - | -
CC(Oc1ccccc1F)C(=O)NNC(=O)c1ccc(-n2cncn2)c([N+](=O)[O-])c1 (stereo unspecified) | - | - | - | - | - | -
CCN1/C(=C/c2ccc3cc(C)ccc3[n+]2CC)Sc2ccc3sccc3c21 | - | - | 14 | - | - | 74
O=C(C#Cc1ccccc1)c1ccc([N+](=O)[O-])cc1 | - | - | - | - | - | 79
COc1ccc(C(=O)NN(C)c2nc(-c3ccccc3)nnc2C(F)(F)F)cc1 | - | - | - | - | - | -
Cn1c(=O)cc(OCCCC(=O)Nc2cccc(Cl)c2)c2ccccc21 | - | - | - | - | 21 | -
CCOC(=O)Cc1cnc(NC(=O)CSc2nc(C(C)C)cc(=O)[nH]2)s1 | - | - | - | - | - | -
C=CC[C@H](CC(=O)N(CCO)Cc1ccccc1)C(=O)N[C@H](COC(=O)[C@@H](CC=C)CC(=O)OC(C)(C)C)Cc1ccccc1 | - | - | - | - | - | -
Cc1ccccc1-n1sc2cc(F)ccc2c1=O | - | - | - | - | - | 71
CC(=O)Nc1cccc(-c2nnc(-c3ccccc3)o2)c1 | - | - | - | - | - | -
CCOC(=O)C1=C(C)N=C2SC(C)C(=O)N2C1c1cccc(F)c1 (stereo unspecified) | - | - | - | - | - | -
NS(=O)(=O)c1ccc(NC(=O)COC(=O)c2cccc(S(=O)(=O)N3CCCC3)c2)cc1 | - | - | - | - | - | -
CC1(C)Oc2ccc3ccc(=O)oc3c2/C(=C/Nc2cccc(O)c2)C1=O | - | - | 8.6 | - | - | -
N=C(N)SCc1cn(-c2ccccc2)nc1-c1ccc(Br)cc1 | - | - | 17 | - | - | -
CN(C)CCCOC(=O)COc1ccc(C(C)(C)C)cc1 | - | - | - | - | - | -
CC(C)(C)OC(=O)N1CCc2onc(-c3ccc(-n4cc(C5=CCCCC5)nn4)cc3)c2C1=O | - | . | . | . | . | -
O=C(CCc1ccccn1)N1CCCC(N2CCN(c3cccc(C(F)(F)F)c3)CC2)C1 (stereo unspecified) | - | - | - | - | - | -
OC(c1ccc(Cl)cc1)c1ncc(-c2cccc(C(F)(F)F)c2)[nH]1 (stereo unspecified) | - | - | - | - | 25 | -
CCCc1nn(C)c(C(=O)Nc2ccc3ccccc3c2)c1Cl | - | - | 9.4 | - | - | -
Cc1c(Cl)cccc1NC(=O)CSc1nc(=O)n(CCCN2CCOCC2)c2c1CCC2 | - | - | - | - | - | -
C=C1CC[C@@]23CC[C@]4(C)[C@@](OC2=O)([C@@H]3C1)[C@H]1O[C@H]1C1[C@@]2(C)CC[C@H](O)C(C)(C)C2CC[C@]14C (stereo partly specified) | - | - | - | - | - | -
N#Cc1cc(O)c(-n2nnc3ccccc32)cc1C#N | - | - | - | - | - | -
SMILES | TbMetRS inhib | MC4R antag cAMP | MC4R ag barr | ABCB6 inh MLPCN | iPSC survival up | Exocytosis inh
CCOc1ccc(C(=O)Cc2ccccc2)cc1 | - | - | - | - | - | -
COc1c(C(=O)Nc2ccc(CN3CCOCC3)cc2)cc2ccccc2c1Br | - | - | - | - | - | -
CC(=O)NC(c1cccc(F)c1)c1nc(-c2cnc3ccccc3c2)cs1 (stereo unspecified) | - | - | - | - | - | -
CCc1nnc(NC(=O)CSc2ccc(-c3nc4ccccc4[nH]3)cn2)s1 | 9.9 | - | - | - | - | -
O=C(CCC1CCCC1)NCCS(=O)(=O)N1CCN(c2ccccc2)CC1 | - | - | - | - | - | -
Cc1ccccc1CNC(=O)CN(c1cccc([N+](=O)[O-])c1)S(C)(=O)=O | - | 30 | - | - | - | -
O=S(=O)(/C=C/c1ccccc1)N1CCN(c2cccc(Cl)c2)CC1 | - | - | - | 69 | - | -
NC(=O)c1cc(S(=O)(=O)Nc2cccc(Cl)c2)cs1 | - | - | - | - | - | -
Cc1cc(C(=O)OCC(=O)Nc2nc(-c3ccccc3)cs2)c(C)o1 | - | - | 8.5 | - | - | -
N#C/C(=C\Nc1ccccc1O)c1nc2ccccc2o1 | - | - | - | - | - | 86
Nc1cccc2nsnc12 | - | - | - | - | - | -
O=C(CN1C(=O)NC(Cc2c[nH]c3ccccc23)C1=O)NCCc1ccc(F)cc1 (stereo unspecified) | - | - | - | - | - | -
O=C(NC1CCCCC1)C(c1cc2ccccc2o1)N1CCOCC1 (stereo unspecified) | - | . | . | - | - | -
O=C(O)c1cccc(Cn2c(Cl)c(/C=N/NC(=O)c3ccccc3)sc2=O)c1 | - | - | - | - | - | -
COc1ccc(NC(=O)C2CCN(S(=O)(=O)c3ccc(C)cc3)CC2)cc1OC | - | - | - | 74 | - | -
Cc1ccccc1OCC(=O)Nc1cccc(Cl)c1C | - | - | 8.6 | - | - | -
O=C(Nc1ccccc1)Nc1nnc(Cc2ccccc2F)s1 | - | - | - | - | - | -
c1ccc(C(c2ccccn2)c2ccccn2)cc1 | - | - | - | - | - | -
O=C(Nc1ccncc1)c1c(F)c(F)c(F)c(F)c1F | - | - | - | - | 44 | -
CNC(=S)N/N=C/c1c2ccccc2c(Cl)c2ccccc12 | - | - | - | - | - | 56
COC(=O)C1=C(C)N(Cc2ccccc2)C(=NCc2cccc(Cl)c2)N[C@H]1c1cccc(F)c1 | - | - | 13 | - | - | -
O=C(CSc1nc(-c2ccccc2)nn1C(=O)c1ccccc1)Nc1cccc([N+](=O)[O-])c1 | 18 | - | - | - | - | -
CCC(=O)N1CCC1(C)C(=O)NS(=O)(=O)c1cccc(C#N)c1 (stereo unspecified) | - | - | - | - | - | -
O=C1c2c(-c3ccc(Br)cc3)noc2CCN1Cc1cn(Cc2ccccc2)nn1 | - | . | . | . | . | -
Fc1ccc(NC(=S)NCc2ccccc2Cl)cc1 | - | - | - | 62 | - | -
CCOC(=O)C1=C(Cc2ccc(Cl)cc2)C(=O)c2ccccc2C1=O | - | - | - | - | - | 93
Clc1ccc(/C=N/Nc2nc(Cl)nc3ccccc23)cc1 | - | - | - | - | - | -
